# In ChEMBL document CHEMBL3627702, “Navigating CYP1A Induction and Arylhydrocarbon Receptor Agonism in Drug Discovery. A Case History with S1P1 Agonists” (J Med Chem, 2015):
# Legend:
# [1] = target: T1, CYP1A2 (Homo sapiens, UniProt P05177); assay: Induction of CYP1A2-mediated 7-ethoxyresorufin O-deethylase activity in human hepatocytes at 5 uM after 10 mins by fluorescence assay relative to control; assay type: ADME, cell-based, Hepatocyte; conditions: probe 7-ethoxyresorufin, read-out: FC
# T1 sequence (P05177 whole entry): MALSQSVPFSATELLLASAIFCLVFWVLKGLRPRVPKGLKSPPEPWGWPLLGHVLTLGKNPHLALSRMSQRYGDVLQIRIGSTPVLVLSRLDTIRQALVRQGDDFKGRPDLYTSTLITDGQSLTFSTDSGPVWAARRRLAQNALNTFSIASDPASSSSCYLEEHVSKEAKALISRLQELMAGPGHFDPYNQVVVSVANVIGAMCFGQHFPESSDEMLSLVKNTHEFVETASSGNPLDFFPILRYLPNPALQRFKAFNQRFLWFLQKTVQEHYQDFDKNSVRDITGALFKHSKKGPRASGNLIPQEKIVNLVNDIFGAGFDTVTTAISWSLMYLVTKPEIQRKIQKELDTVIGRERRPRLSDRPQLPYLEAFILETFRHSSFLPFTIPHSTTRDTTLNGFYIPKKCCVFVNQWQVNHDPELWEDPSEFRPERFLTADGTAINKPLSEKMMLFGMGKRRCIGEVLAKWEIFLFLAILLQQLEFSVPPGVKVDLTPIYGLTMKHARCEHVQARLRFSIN
# Outline: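 Human hepatocytes were treated for 48 h (re-dosed at 24 h), washed, then incubated with 0.5 μM ethoxyresorufin in serum-free medium for 10 min at 37 °C. Resorufin fluorescence read at Ex 530/Em 590 nm. Rate in fluorescence units/min expressed as fold over solvent control.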
# [2] = tested on: CYP1A2; assay: Induction of CYP1A2 mRNA expression in human hepatocytes at 10 uM relative to control; assay type: ADME, cell-based, Hepatocyte; conditions: read-out: FC
# [3] = tested on: CYP1A2; assay: Induction of CYP1A2 mRNA expression in rat hepatic microsomes at 30 mg/kg, po QD for 7 days relative to control; assay type: ADME, organism-based, Liver; conditions: read-out: FC
# Outline: (§1)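 Male rats dosed orally once daily for 7 days. Hepatic mRNA measured by Taqman and expressed as fold induction versus control animals.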
# [4] = tested on: CYP1A1; assay: Induction of CYP1A1 mRNA expression in rat hepatic microsomes at 30 mg/kg, po QD for 7 days relative to control; assay type: ADME, organism-based, Liver; conditions: read-out: FC; outline: as §1
# [5] = tested on: CYP1A2; assay: Induction of CYP1A2 mRNA expression in rat hepatocytes at 10 uM by Taqman analysis relative to control; assay type: ADME, cell-based, Hepatocyte; conditions: read-out: FC
# [6] = tested on: CYP1A1; assay: Induction of CYP1A1 mRNA expression in rat hepatocytes at 10 uM by Taqman analysis relative to control; assay type: ADME, cell-based, Hepatocyte; conditions: read-out: FC
# [7] = Oral bioavailability in CD rat at 3 mg/kg; assay type: ADME, organism-based; conditions: in vivo
# Outline: (§2)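 Male CD rats cannulated in the femoral and jugular veins, n = 3, crossover design. Day 1: 1 h iv infusion at 1 mg/kg (0.2 mg/mL in ≤5% DMSO/≥95% 10% Kleptose in saline, 5 mL/kg/h). Day 2: oral gavage at 3 mg/kg (0.6 mg/mL in 1% methylcellulose, 5 mL/kg). Blood assayed by LC–MS/MS after acetonitrile precipitation.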
# [8] = Half life in CD rat at 1 mg/kg, iv; assay type: ADME, organism-based; conditions: in vivo
# Outline: (§3)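 Male CD rats carried femoral vein (dosing) and jugular vein (sampling) cannulae and recovered at least 2 days. They received a 1 h iv infusion at 5 mL kg−1 h−1, target 1 mg/kg, at 0.2 mg/mL in DMSO/10% Kleptose in saline (≤5%:≥95%). pH was adjusted to 8.0 if needed and the solution filtered. Definitive studies used n = 3 in crossover; others used single animals.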
# [9] = Volume of distribution at steady state in CD rat at 1 mg/kg, iv; assay type: ADME, organism-based; conditions: in vivo, read-out: Vdss; outline: as §2
# [10] = Blood clearance in CD rat at 1 mg/kg, iv; assay type: ADME, organism-based; outline: as §3
# [11] = Lipophilicity, log D of the compound at pH 7.4; assay type: physicochemical; conditions: buffer
# [12] = Dissociation constant, pKa of the compound; assay type: physicochemical
# [13] = tested on: CYP1A1; assay: Induction of CYP1A1 mRNA expression in Sprague-Dawley rat hepatic microsomes at 25 mg/kg, po QD for 4 days relative to control; assay type: ADME, organism-based, Liver; conditions: read-out: FC
# Outline: (§4)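 Male CD rats (226–325 g, n = 3) were dosed by oral gavage once daily for 4 days as a 1% w/v aqueous methylcellulose suspension (3–6 mg/mL, 5 mL/kg). At the end of the study, a left lateral liver lobe section was placed in RNALater and homogenised in TRIzol. RNA was purified, DNase-treated and converted to cDNA, and Cyp1a1 was read on low-density TaqMan arrays.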
# [14] = tested on: CYP1A2; assay: Induction of CYP1A2 mRNA expression in Sprague-Dawley rat hepatic microsomes at 25 mg/kg, po QD for 4 days relative to control; assay type: ADME, organism-based, Liver; conditions: read-out: FC
# [15] = Cmax in Sprague-Dawley rat at 25 mg/kg, po QD measured on day 1; assay type: ADME, organism-based; parameters: dose 25 mg/kg, route oral; conditions: in vivo
# Outline: (§5)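 Male CD rats (226−325 g), n = 3, given the compound once daily by oral gavage for 4 days. Vehicle was 1% (w/v) methylcellulose aq suspension at 3−6 mg/mL, dosed at 5 mL/kg (target 15−30 mg/kg). Tail vein blood was taken on days 1 and 4 up to 24 h postdose. Blood was diluted 1:1 with water, extracted by acetonitrile protein precipitation and analysed by LC−MS/MS against calibration standards in diluted blood.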
# [16] = Cmax in Sprague-Dawley rat at 25 mg/kg, po QD measured on day 4; assay type: ADME, organism-based; parameters: dose 25 mg/kg, route oral; conditions: in vivo; outline: as §5
# [17] = AUC in Sprague-Dawley rat at 25 mg/kg, po QD measured on day 1; assay type: ADME, organism-based; conditions: in vivo; outline: as §5
# [18] = AUC in Sprague-Dawley rat at 25 mg/kg, po QD measured on day 4; assay type: ADME, organism-based; conditions: in vivo; outline: as §5
# [19] = tested on: Rattus norvegicus; assay: Dose normalized AUC in Sprague-Dawley rat at 25 mg/kg, po QD measured on day 1; assay type: ADME, organism-based; conditions: in vivo; outline: as §5
# [20] = tested on: Rattus norvegicus; assay: Dose normalized AUC in Sprague-Dawley rat at 25 mg/kg, po QD measured on day 4; assay type: ADME, organism-based; conditions: in vivo; outline: as §5
# [21] = tested on: CYP1A1; assay: Induction of CYP1A1 mRNA expression in Sprague-Dawley rat hepatic microsomes at 24 mg/kg, po QD for 4 days relative to control; assay type: ADME, organism-based, Liver; conditions: read-out: FC; outline: as §4
# [22] = tested on: CYP1A2; assay: Induction of CYP1A2 mRNA expression in Sprague-Dawley rat hepatic microsomes at 24 mg/kg, po QD for 4 days relative to control; assay type: ADME, organism-based, Liver; conditions: read-out: FC
# [23] = Cmax in Sprague-Dawley rat at 24 mg/kg, po QD measured on day 1; assay type: ADME, organism-based; parameters: dose 24 mg/kg, route oral; conditions: in vivo; outline: as §5
# [24] = Cmax in Sprague-Dawley rat at 24 mg/kg, po QD measured on day 4; assay type: ADME, organism-based; parameters: dose 24 mg/kg, route oral; conditions: in vivo; outline: as §5
# [25] = AUC in Sprague-Dawley rat at 24 mg/kg, po QD measured on day 1; assay type: ADME, organism-based; conditions: in vivo; outline: as §5
# [26] = AUC in Sprague-Dawley rat at 24 mg/kg, po QD measured on day 4; assay type: ADME, organism-based; conditions: in vivo; outline: as §5
# [27] = tested on: Rattus norvegicus; assay: Dose normalized AUC in Sprague-Dawley rat at 24 mg/kg, po QD measured on day 1; assay type: ADME, organism-based; conditions: in vivo; outline: as §5
# [28] = tested on: Rattus norvegicus; assay: Dose normalized AUC in Sprague-Dawley rat at 24 mg/kg, po QD measured on day 4; assay type: ADME, organism-based; conditions: in vivo; outline: as §5
structure (smiles),measurement,setting,value
Cc1c(-c2noc(-c3ccc(OC(C)C)c(C#N)c3)n2)ccc2c1CCN(CCC(=O)O)C2,"fold induction at 10 min, 5 µM",[1],1.1
same,fold induction at 10 µM,[2],0.2
same,fold induction at 168 h,[3],1
same,fold induction at 168 h,[4],3
same,fold induction at 10 µM,[5],< 1
same,fold induction at 10 µM,[6],< 1
Cc1c(-c2noc(-c3ccc(OC(C)C)c(C#N)c3)n2)ccc2c1OCCN(C(CO)CO)C2,bioavailability,[7],69%
same,half-life,[8],1 h
same,Vd,[9],4 L/kg
same,clearance,[10],3.24 L/h/kg
same,logD,[11],2.86
same,pKa,[12],6.3
same,fold induction at 96 h,[13],40
same,fold induction at 96 h,[14],2
same,Cmax,[15],0.87 µg/mL
same,Cmax,[16],1.14 µg/mL
same,AUC,[17],8.84 µg·h/mL
same,AUC,[18],12.6 µg·h/mL
same,AUC/dose,[19],22 kg·min/L
same,AUC/dose,[20],30 kg·min/L
Cc1c(-c2noc(-c3cnc(NC(C)C)c(C#N)c3)n2)ccc2c1CCN(C(CO)CO)CC2,logD,[11],2.44
same,pKa,[12],8.3
same,fold induction at 96 h,[21],81
same,fold induction at 96 h,[22],2
same,Cmax,[23],1.14 µg/mL
same,Cmax,[24],1.35 µg/mL
same,AUC,[25],17 µg·h/mL
same,AUC,[26],24.9 µg·h/mL
same,AUC/dose,[27],43 kg·min/L
same,AUC/dose,[28],63 kg·min/L
